In ChEMBL document CHEMBL4513216, “Probing the Open Global Health Chemical Diversity Library for Multistage-Active Starting Points for Next-Generation Antimalarials” (ACS Infect Dis, 2020):

Assay: Toxicity liver stage against HepG2, at 10uM
Assay type: cell-based
Design: test concentration 10 uM, cell line HepG2-A16-CD81EGFP
Conditions: human, HepG2-A16-CD81EGFP cells; read-out: INHIBITION
Summary of the method: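 Uninfected HepG2-A16-CD81EGFP cells, 3 × 10^3 per well, 1536-well, plated on prespotted compound at 10 μM final, parasite-free screening media added to match infected plates; puromycin 10 μM positive, DMSO 0.5% negative; run in parallel with 48 h PbLuc assay at 37 °C, 5% CO2; viability by CellTiter-Glo luminescence, normalized to controls.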

Row | SMILES | cytotoxicity at 10 µM [%]
1 | O=C(NCCCN1CCCC1=O)Nc1ccc(Br)cc1Cl | -2.18
2 | CN1C[C@@H](N)C[C@H]1c1nc(-c2ccc3c(c2)OCO3)no1 | -3.75
3 | CC(=O)N1N=C(c2ccco2)OC1C(=O)NCCc1ccc(F)cc1 (stereo not drawn) | -1.92
4 | O=C(NCC1CCOCC1)c1cc(-c2ccc3c(c2)CCO3)n[nH]1 | 2.63
5 | COc1cccc(-c2nc(C)c(C(=O)N[C@H](CO)CCSC)s2)c1 | 4.63
6 | CC1CCCN(C(=O)c2nnn(-c3ccc(C(F)(F)F)cc3)n2)C1 (stereo not drawn) | -3.43
7 | COCCN(C)C(=O)c1nc2c(s1)CCCN2C | -143
8 | CCS(=O)(=O)N1CC[C@@H]2[C@H](COCC3CC3)CN(C)C(=O)[C@@H]2CC1 | -4.79
9 | CS(=O)(=O)N1CCc2sc(C(=O)NCCc3ccccn3)cc21 | -0.464
10 | CC1CCc2nc(O)c(C(=O)NCCCN3CCN(C)CC3)cc2C1 (stereo not drawn) | -11.6
11 | Cc1csc(CCNC(=O)c2cc3c(nc2O)CCC(C)C3)n1 (stereo not drawn) | -3.91
12 | NC(=O)c1cnc(NC2CC2)nc1CCNC(=O)Cc1ccccc1 | 4.44
13 | Cc1nc(C(=O)N2CCOC(Cc3ccccc3)C2)co1 (stereo not drawn) | -3.24
14 | NCCn1nc(C2CCN(Cc3ccccc3Cl)C2)c2nccnc21 (stereo not drawn) | -14.9
15 | Cc1ccc(S(=O)(=O)Nc2ccc(N3CCOCC3)cn2)cc1 | 3.92
16 | CC(SCCC(=O)NC(N)=O)c1c(F)cccc1F (stereo not drawn) | 6.93
17 | CC(C)CC1(C(=O)NCc2nncn2C2CC2)CCC1 | -1.22
18 | CS(=O)(=O)NCc1ccc(C(=O)NCc2ccc3c(c2)CCC3)o1 | -5.61
19 | Cc1noc(CCCC(=O)N(CC2CCOC2)C2CC2)n1 (stereo not drawn) | 13
20 | CN(c1ncccc1C#N)C1CCN(CCc2ccccn2)CC1 | 0.926
21 | Cc1ccc(S(C)(=O)=O)cc1NCC(=O)NCCC1=CCCCC1 | 0.846
22 | CC(C)(C)CC(NC(=O)N1CCS(=O)(=O)CC1)C(F)(F)F (stereo not drawn) | 0.106
23 | CC(C)(C)CC(NC(=O)N1CCC(C(N)=O)CC1)C(F)(F)F (stereo not drawn) | -1.14

Row | SMILES | cytotoxicity at 10 µM [%]
24 | CCC(C)(CC(=O)OC)NCc1nc(C)no1 (stereo not drawn) | -5.69
25 | Cn1cnnc1CNC(=O)c1ccc(Br)cc1O | -4.06
26 | CCC(CC)(CNC(=O)OC(C)(C)C)NC(=O)C1CCOCC1 | 1.85
27 | O=C(NCCOc1ccc(F)cc1)C1CCCN(C(=O)C2CC2)C1 (stereo not drawn) | 0.856
28 | CCOCCCC(=O)Nc1[nH]nc(-c2ccncc2)c1C | 7.98
29 | O=C(c1coc(-c2ccccc2)n1)N1CCCC1 | 5.47
30 | Cc1cccc(C(=O)NCC2CCS(=O)(=O)C2)n1 (stereo not drawn) | -6.21
31 | Clc1ccccc1CNC(Cn1cncn1)c1ccccc1 (stereo not drawn) | -2.88
32 | Cc1nn(C)c(N2CCCN(C)CC2)c1CNC(=O)C(C)(C)C | -12
33 | CCc1cccc(NC(=O)NC2CCc3nc(C)nn3C2)c1 (stereo not drawn) | -12.5
34 | CC(C)(C(=O)NCc1ccc(C#N)cc1)n1cc(Br)cn1 | 12.4
35 | CN1CC(C(=O)NC(C)(C)CNC(=O)OC(C)(C)C)CC1=O (stereo not drawn) | -3.88
36 | O=S(=O)(c1ccc(F)cc1)N1CCN(CCCn2ccnc2)CC1 | -5.63
37 | O=C(NC1CCS(=O)(=O)C1)c1ccc(-c2ccc(F)cc2)s1 (stereo not drawn) | -2.32
38 | Cc1cc(CNC(=O)C2CCCN2C(=O)OC(C)(C)C)no1 (stereo not drawn) | -4.12
39 | O=C(NC1CC1)C1CCCN1c1ncnc2ccsc12 (stereo not drawn) | -5.2
40 | CC(C)CC(C#N)NC(=O)COC1CCCCC1 (stereo not drawn) | 5.42
41 | Cc1ccc(CCNC(=O)c2cccnc2)o1 | -0.996
42 | O=C(NCCNc1ccc(Br)cn1)c1ccc(O)cc1 | 0.612
43 | Cc1n[nH]c(C2CN(C(=O)c3ccn(C)c(=O)c3)CCO2)n1 (stereo not drawn) | -5.3
44 | Cc1cccc(C(=O)N2CCN(CCOC(C)C)CC2)n1 | -0.0394
45 | NC(=O)CCSc1n[nH]c(-c2ccc3c(c2)CCC3)n1 | -0.302
46 | COc1cccc(N2CCC(CNC(=O)NCc3ccco3)C2)c1 (stereo not drawn) | -127

Row | SMILES | cytotoxicity at 10 µM [%]
47 | CC(C)N(Cc1ccccc1)Cc1csc(-c2ncccn2)n1 | 7.76
48 | CC(=O)N(CCc1nc(-c2cc(C(N)=O)co2)cs1)C(C)C | -4.91
49 | CC1(c2ccc(Br)cc2)CC(=O)N(CCC(N)=O)C1=O (stereo not drawn) | -3.74
50 | Cc1ccc(CN(C)C)cc1NC(=O)C1CC1 | 1.32
51 | CNC(=O)COc1c(C(C)=O)ccc(Cl)c1Cl | -0.769
52 | CCN(CCNC(=O)C1CCN(C(C)=O)CC1)c1ccccc1C | -6.19
53 | CN(C)c1ccc(NC(=O)N2CCCC2c2ccsc2)cn1 (stereo not drawn) | -7.81
54 | CCc1noc(CS(=O)(=O)c2cccc(OC)c2)n1 | 6.7
55 | CN(C)c1ccc(NC(=O)N2CCCCC2c2ncc[nH]2)cn1 (stereo not drawn) | -1.78
56 | Cc1nc(S(=O)(=O)N2CCSCC2)cn1C | -9.09
57 | COCC(=O)N(C)Cc1ccc(OCc2cccs2)cc1 | 1.73
58 | CC(C)S(=O)(=O)NCC1CCCN(C(=O)c2ccc3c(c2)CCC3)C1 (stereo not drawn) | -14.7
59 | CCc1nc(N2CCC3(CC2)OCCCC3O)ncc1C (stereo not drawn) | 7.41
60 | COCC1CCN(C(=O)c2cn(Cc3ccccc3C(F)(F)F)nn2)C1 (stereo not drawn) | 6.86
61 | Cc1ccc2c(c1)c(CNC(=O)C1CCN(C(=O)C3CC3)CC1)nn2C | -0.687
62 | CCn1c(C2CCCN(Cc3ccc(OC)c(C)c3C)C2)nn(C)c1=O (stereo not drawn) | 5.52
63 | CCCn1ncc(C(=O)N2CCN(C(=O)c3ccc[nH]3)CC2)c1C | -151
64 | COc1nccnc1N1CCN(Cc2ccc(F)cc2)C(=O)C1 | 1.27
65 | CCCOCCn1ncc(N2CCCC2)cc1=O | -10.7
66 | CCc1cc(CN(C)C(=O)c2cnn[nH]2)on1 | 7.48
67 | CCOCC(=O)N1CCC(c2nc(-c3cccnn3)no2)CC1 | -3.3
68 | Cn1c(-c2ccccc2Cl)nc2cc(C(=O)NCC3(CO)CC3)cnc21 | -4.33
69 | O=C(C1CNCCO1)N1CCC(c2cc(N3CCCC3)ncn2)CC1 (stereo not drawn) | 6.15

Row | SMILES | cytotoxicity at 10 µM [%]
70 | CO[C@H]1CNC[C@@H]1NC(=O)c1cc(C)nc2c(C)c(C)ccc12 | 0.936
71 | Cn1c(-c2ccccc2Cl)nc2cc(C(=O)NCCOCCO)cnc21 | -0.951
72 | COc1ccnc(CNc2cc(C3CC3)ncn2)c1 | -7.64
73 | Cc1cc(N2CCOC(C(F)(F)F)C2)nc(-c2ccccc2O)n1 (stereo not drawn) | -0.238
74 | CN(Cc1cc(-c2ccccc2)no1)Cc1nccn1C | -2.27
75 | O=C(N1CCOCC1)N1CC[C@@](O)(c2ccccc2)[C@H]2CCCC[C@@H]21 | -1.11
76 | CN(C)CC(C)(C)CN1CCC(c2ccnc(-c3cccc(O)c3)c2)C1 (stereo not drawn) | 3.36
77 | CCNc1ccnc(NCc2cn3nc(C)sc3n2)n1 | -3.41
78 | Cc1cc(C)n(CC(C)NCc2nncn2C2CCCCC2)n1 (stereo not drawn) | -3.26
79 | CO[C@H]1CN(C(=O)c2ccc(-c3cc[nH]n3)cc2)CC[C@H]1N | 5.29
80 | CCC(=O)c1ccc(OCC(=O)NC(C)c2nnn[nH]2)cc1 (stereo not drawn) | -1.62
81 | CN(CCN1CCCCCC1)C(=O)c1c(O)cccc1O | -7.08
82 | CCCOC(C)C(=O)N1CCC(O)(c2ccc3nc(C)ccc3c2)CC1 (stereo not drawn) | 1.12
83 | O=C(Nc1ccc(S(=O)(=O)Nc2c(F)cccc2F)cc1)N1CCCC1 | 5.66
84 | O=C(c1ccc(C2CCCO2)s1)N1CCOCC1 (stereo not drawn) | 10.3
85 | CCc1cc(N2CCNCC2)n2nc(C)c(C)c2n1 | -2.59
86 | CCOC(=O)C1CCCN(c2ccc(-c3nc(C)no3)cn2)C1 (stereo not drawn) | -3.74
87 | Cc1cc(C(=O)N2CCCC(C)C2)ccc1NCC(=O)N1CCOCC1 (stereo not drawn) | -0.153
88 | Cc1ccc(NC2CCN(C(=O)CCc3nccs3)CC2)nn1 | -9.93
89 | Cc1ccccc1CNC(=O)CN1CCCC(Cc2nccn2C)C1 (stereo not drawn) | -15.4
90 | Cc1ccc(-c2nnc(CN3CCCC(Cn4cncn4)C3)o2)cc1 (stereo not drawn) | -9.07
91 | Cc1cnn(CC(=O)NCC2CCN(c3cc(Cl)ccc3C)C2)c1 (stereo not drawn) | -3.92
92 | CC(O)CN1CCC(CNCc2ccccc2Cl)CC1 (stereo not drawn) | -11.9

Row | SMILES | cytotoxicity at 10 µM [%]
93 | COc1cccc(COCC(=O)N2CCCCCC2)c1 | -3.48
94 | O=C(CCCc1nnc(-c2ccccc2)o1)N1CCN(C2CC2)CC1 | -12
95 | Cc1nn(C)c(C)c1C1CCCN1CC(=O)Nc1ccc(Cl)cn1 (stereo not drawn) | -7.1
96 | CC(C)Oc1ncccc1CNC(=O)c1ccccn1 | -21.3
97 | CCc1n[nH]c(C2CN(C(=O)c3cnc(C)nc3CC)CCO2)n1 (stereo not drawn) | -3.39
98 | Cc1cc(C)n(CC2CN(Cc3nc(C)c(C)o3)CCO2)n1 (stereo not drawn) | 4.17
99 | COc1ccnc(N2CCN(C(=O)Cc3ccsc3)CC2)n1 | -3
100 | COc1c(CNCC(O)c2cccc(F)c2)c(C)nn1C (stereo not drawn) | -6.41
101 | CC(C(=O)Nc1ccnn1C(C)C)N1CCCN(c2nccs2)CC1 (stereo not drawn) | -9.39
102 | Cc1ccc(CN(C)Cc2nc3c(cnn3C)c(=O)[nH]2)o1 | -0.972
103 | O=C1CCC2(CCC(NC3CCOCC3)CC2)N1Cc1ccccc1 (stereo not drawn) | -0.0368
104 | O=C(CN1CC(c2nc(C3CC3)no2)C1)NCc1ccc(F)cc1 | 0.291
105 | Cc1ccc(CN2CCCn3cnc(COCC4CC4)c3C2)o1 | 8.82
106 | c1cnc(N2CCOCC3(CN(Cc4ccsc4)CCO3)C2)nc1 (stereo not drawn) | 5.83
107 | CC(C)n1cnc2c1C(C(=O)N1CCOCC1)N(CC1CC1)CC2 (stereo not drawn) | 7.98
108 | Cc1cnc(N2CCC3(C2)C(=O)N(C)CCN3Cc2cccnc2)nc1 (stereo not drawn) | -6.98
109 | CN(C)C(=O)NCc1nnn2c1CN(CC1CCOCC1)CCC2 | -128
110 | O=C(C1CC1)N1CC[C@@H]2[C@H](CC1)N(Cc1cccnc1)CCS2(=O)=O | -1.84
111 | CC(C)N(C)Cc1nnn2c1CN(Cc1cccnc1)CCC2 | 11.3
112 | O=C(C1CCC1)N1C[C@H]2CC[C@@H](C1)N(S(=O)(=O)c1ccccc1)C2 | -10
113 | O=C(c1cccnc1)N1C[C@H]2CC[C@@H](C1)N(Cc1cccc(Cl)c1F)C2 | -9.24
